ChEMBL document CHEMBL4052634, “Covalent inhibitors of LgtC: A blueprint for the discovery of non-substrate-like inhibitors for bacterial glycosyltransferases” (Bioorg Med Chem, 2017)
Active and inactive are the calls of the source. The rule behind the calls is not given here.

Columns and labels:
Neisseria meningitidis [1] = assay: Binding affinity to Neisseria meningitidis alpha-1,4-galactosyltransferase assessed as covalent-enzyme adduct formation at 50 uM after 20 mins by mass spectroscopy; settings: 100 uM, in the assay text read “at 100 uM” for “at 50 uM”
Procedure, shortened: (§1)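 LgtC stock without DTT activation, diluted in 13 mM HEPES pH 7.0, incubated with inhibitor (100 or 50 µM, added in DMSO; 10% final DMSO) for 20 min at 30 °C; samples injected directly for electrospray MS to detect protein-inhibitor adducts.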

Neisseria meningitidis [2] = assay: Inhibition of Neisseria meningitidis alpha-1,4-galactosyltransferase assessed as rate constant for enzyme activity at 15 uM using lactose as substrate preincubated with substrate measured after 20 mins in presence of UDP-Gal
Procedure, shortened: (§2)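 Activity measured at a series of inhibitor concentrations (0.5-200 µM range overall) after pre-incubation with LgtC for 0, 5, 10, 20 and 30 min, using the pre-incubation protocols (lactose 2 mM, UDP-Gal 28 µM, 20 min at 30 °C, malachite green); % of DMSO control plotted semi-logarithmically versus pre-incubation time to give kobs; kobs versus concentration gave Ki and kinact; triplicate.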

Neisseria meningitidis [3] = assay: (§3) Inhibition of Neisseria meningitidis alpha-1,4-galactosyltransferase assessed as consumption of donor UDP-Gal by measuring turnover rate at 0.1 to 100 uM using lactose as substrate preincubated for 20 mins followed by lactose and UDP-Gal addition measured after 20 mins by malachite green dye-based assay relative to total UDP-Gal used
Neisseria meningitidis [4] = assay: Binding affinity to Neisseria meningitidis alpha-1,4-galactosyltransferase assessed as covalent adduct formation at 100 uM after 20 mins by mass spectrometric analysis; settings: TDE = time-dependent effect; procedure, shortened: as §1
Neisseria meningitidis [5] = assay: as §3, with “for 5” for “for 20”
Neisseria meningitidis [6] = assay: as §3, with “for 60” for “for 20”
Neisseria meningitidis [7] = assay: Inhibition of Neisseria meningitidis alpha-1,4-galactosyltransferase assessed as rate constant for enzyme activity at 100 uM using lactose as substrate preincubated with substrate measured after 20 mins in presence of UDP-Gal; procedure, shortened: as §2
[8] = molecular target: Intestinal-type alkaline phosphatase (Bos taurus) (UniProt P19111); assay: Inhibition of calf intestinal alkaline […] at 0.1 to 100 uM using UDP as substrate after 20 mins by malachite green dye-based assay
Intestinal-type alkaline phosphatase (Bos taurus), sequence (P19111 20-506 limits assumed): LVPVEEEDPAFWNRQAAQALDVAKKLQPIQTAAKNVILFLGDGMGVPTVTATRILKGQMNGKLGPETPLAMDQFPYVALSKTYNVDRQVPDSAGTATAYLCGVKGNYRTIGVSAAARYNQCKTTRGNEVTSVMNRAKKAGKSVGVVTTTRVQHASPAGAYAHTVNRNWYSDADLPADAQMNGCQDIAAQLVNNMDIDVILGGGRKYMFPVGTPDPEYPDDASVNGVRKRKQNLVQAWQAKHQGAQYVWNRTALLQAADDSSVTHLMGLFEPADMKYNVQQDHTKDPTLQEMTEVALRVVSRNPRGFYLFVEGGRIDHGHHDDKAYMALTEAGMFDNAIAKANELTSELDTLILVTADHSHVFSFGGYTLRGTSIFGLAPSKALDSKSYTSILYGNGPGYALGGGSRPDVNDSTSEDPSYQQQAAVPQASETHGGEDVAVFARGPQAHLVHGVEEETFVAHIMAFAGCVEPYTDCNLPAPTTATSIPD

Neisseria meningitidis [9] = assay: as §3, with “for 30” for “for 20”
Neisseria meningitidis [10] = assay: Inhibition of Neisseria meningitidis alpha-1,4-galactosyltransferase assessed as rate constant for enzyme activity at 6 uM using lactose as substrate preincubated with substrate measured after 20 mins in presence of UDP-Gal; procedure, shortened: as §2
Neisseria meningitidis [11] = assay: as §3, with “to 50” for “to 100”, “for 180” for “for 20”
Neisseria meningitidis [12] = assay: as §3, with “assessed as” for “assessed”, “50” for “100”
Neisseria meningitidis [13] = assay: Inhibition of Neisseria meningitidis alpha-1,4-galactosyltransferase assessed as rate constant for enzyme activity at 2 uM using lactose as substrate preincubated with substrate measured after 20 mins in presence of UDP-Gal; procedure, shortened: as §2
Neisseria meningitidis [14] = assay: as §3, with “to 50” for “to 100”, “for 30” for “for 20”
Neisseria meningitidis [15] = assay: Binding affinity to Neisseria meningitidis alpha-1,4-galactosyltransferase assessed as covalent adduct formation at 50 uM by mass spectrometric analysis; settings: TDE = time-dependent effect; procedure, shortened: as §1
Neisseria meningitidis [16] = assay: as §3, with “to 50” for “to 100”, “for 5” for “for 20”
Neisseria meningitidis [17] = assay: Binding affinity to Neisseria meningitidis alpha-1,4-galactosyltransferase assessed as covalent-enzyme adduct formation at 100 uM after 20 mins by mass spectroscopy; settings: 50 uM, in the assay text read “at 50 uM” for “at 100 uM”; procedure, shortened: as §1
Neisseria meningitidis [18] = assay: Inhibition of Neisseria meningitidis alpha-1,4-galactosyltransferase assessed as rate constant for enzyme activity at 3 uM using lactose as substrate preincubated with substrate measured after 20 mins in presence of UDP-Gal; procedure, shortened: as §2
Neisseria meningitidis [19] = assay: as §3, with “to 50” for “to 100”, “for 60” for “for 20”
Neisseria meningitidis [20] = assay: Inhibition of Neisseria meningitidis alpha-1,4-galactosyltransferase assessed as consumption of donor UDP-Gal by measuring turnover rate at 0.1 to 50 uM using lactose as substrate in presence of UDP-Gal measured after 20 min by malachite green dye-based assay relative to total UDP-Gal used
Procedure, shortened: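 No pre-incubation: DTT-activated LgtC with MnCl2 5 mM, CIP 10 U/mL, egg-white lysozyme 1 mg/mL, 0.01% Triton, 13 mM HEPES pH 7.0, lactose 2 mM, inhibitor in DMSO (10% final); started with UDP-Gal 28 µM, 20 min at 30 °C, 20-50% donor turnover. Malachite green read at 620 nm against a UDP calibration curve, background without acceptor subtracted, % of assay window; triplicate minimum; IC50 from sigmoidal fit.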

| Activity (Neisseria meningitidis [1]) | K (Neisseria meningitidis [2]) [min⁻¹] | inhibition (Neisseria meningitidis [3]) [%] | Activity (Neisseria meningitidis [4]) | inhibition (Neisseria meningitidis [5]) [%] | inhibition (Neisseria meningitidis [6]) [%] | K (Neisseria meningitidis [7]) [min⁻¹] | inhibition [8] | inhibition (Neisseria meningitidis [9]) [%] | K (Neisseria meningitidis [10]) [min⁻¹] | inhibition (Neisseria meningitidis [11]) [%] | inhibition (Neisseria meningitidis [12]) [%] | K (Neisseria meningitidis [13]) [min⁻¹] | inhibition (Neisseria meningitidis [14]) [%] | Activity (Neisseria meningitidis [15]) | inhibition (Neisseria meningitidis [16]) [%] | Activity (Neisseria meningitidis [17]) | K (Neisseria meningitidis [18]) [min⁻¹] | inhibition (Neisseria meningitidis [19]) [%] | inhibition (Neisseria meningitidis [20]) [%] | Structure (SMILES) |
| --- | --- | --- | --- | --- | --- | --- | --- | --- | --- | --- | --- | --- | --- | --- | --- | --- | --- | --- | --- | --- |
| Active | 0.021 | 27 | Tde | 30 | 29 | 0.072 | inactive | 24 | 0.01 |  |  |  |  |  |  |  |  |  |  | O=C1/C(=C\c2cccc(OCc3ccccc3)c2)C(C(F)(F)F)=NN1c1ccccc1 |
|  |  |  |  |  |  |  |  |  |  | 26 | 32 | 0.012 | 32 | Tde | 32 | Active | 0.025 | 39 | 30 | COc1ccc(/C=C2\C(=O)N(c3ccccc3)N=C2C(F)(F)F)cc1Br |
